From publication PMC3938282 (Journal of the American Chemical Society, 2013)

Tests used:
[1] = target: Src-WT (Gallus gallus, UniProt P00523); test: in vitro kinase inhibition, seven-point dose-response; assay type: biochemical
[2] = target: Src-AS1 (Gly gatekeeper) (Gallus gallus, UniProt P00523, T338G); test: as above; assay type: biochemical
[3] = target: Src-AS2 (Ala gatekeeper) (Gallus gallus, UniProt P00523, T338A); test: as above; assay type: biochemical
[4] = system: v-Src-AS1; test: inhibition of tyrosine phosphorylation in stably transfected 3T3 cells; assay type: cell-based, mouse
[5] = system: 308 human kinases; details: cited from earlier work; for share of all protein kinases targeted (same metric, more than 80% inhibition): 500 nM
[6] = target: CK1ε (Homo sapiens, UniProt P49674); test: in vitro IC50 against PP-sensitive WT kinases; assay type: biochemical; details: read-out: IC50 CK1ε; mean ± SEM
Summary of the method: (§1)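 In vitro kinase inhibition. IC50 derived from a seven-point dose-response of test compound; values reported as mean with standard error of the mean.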

[7] = target: CKδ (Homo sapiens, UniProt P48730); test: in vitro IC50 against PP-sensitive WT kinases; assay type: biochemical; details: read-out: IC50 CKδ; mean ± SEM
Summary of the method: as §1

[8] = target: Pkd1 (Homo sapiens, UniProt Q15139); test: in vitro IC50 against PP-sensitive WT kinases; assay type: biochemical; details: read-out: IC50 Pkd1; mean ± SEM
Summary of the method: as §1

[9] = target: Pkd2 (Homo sapiens, UniProt Q9BZL6); test: in vitro IC50 against PP-sensitive WT kinases; assay type: biochemical; details: read-out: IC50 Pkd2; mean ± SEM
Summary of the method: as §1

[10] = target: Ack (Homo sapiens, UniProt Q07912); test: in vitro IC50 against PP-sensitive WT kinases; assay type: biochemical; details: read-out: IC50 Ack; mean ± SEM
Summary of the method: as §1

[11] = target: EphA1 (Homo sapiens, UniProt P21709); test: in vitro IC50 against PP-sensitive WT kinases; assay type: biochemical; details: read-out: IC50 EphA1; mean ± SEM
Summary of the method: as §1

[12] = target: Ptk6 (Homo sapiens, UniProt Q13882); test: in vitro IC50 against PP-sensitive WT kinases; assay type: biochemical; details: read-out: IC50 Ptk6; mean ± SEM
Summary of the method: as §1

[13] = target: Ret (Homo sapiens, UniProt P07949); test: in vitro IC50 against PP-sensitive WT kinases; assay type: biochemical; details: read-out: IC50 Ret; mean ± SEM
Summary of the method: as §1

[14] = system: 308 human kinases; test: kinase panel inhibition profiling; assay type: biochemical; details: 1 µM
Summary of the method: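 Single-point profiling of 308 human kinases: fraction of each kinase's activity inhibited by test compound at 1µM.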

[15] = system: v-Src-WT; test: inhibition of tyrosine phosphorylation in stably transfected 3T3 cells; assay type: cell-based, mouse
[16] = system: EphA4-AS1; test: EphA4 auto-phosphorylation in transfected HEK-293T cells; assay type: cell-based
[17] = system: Pkd1-AS1; test: Pkd auto-phosphorylation at S916 in transfected HEK-293T cells; assay type: cell-based; details: 625nM - 10µM
Summary of the method: (§2)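 HEK-293T cells transiently transfected with Pkd1-WT or Pkd1-AS1. Cells treated with test compound across 625nM - 10µM, then assessed for Pkd auto-phosphorylation at S916.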

[18] = target: T1, Pkd1-WT (Homo sapiens, UniProt Q15139); test: as above; assay type: cell-based; details: 625nM - 10µM
Summary of the method: as §2

[19] = system: Pkd1-AS2; test: Pkd1-AS2 inhibition in cells; assay type: cell-based
[20] = target: Kif5b-Ret-AS2 (Homo sapiens, UniProt P07949+P33176, V804A); test: Ret auto-phosphorylation at Y905 in 3T3 mouse cells; assay type: cell-based
Summary of the method: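 Mouse 3T3 cells expressing Kif5b-Ret-AS2 or Kif5b-Ret-WT were exposed to test compound at 10µM, 3.3µM and 1.1µM. Read-out was Ret auto-phosphorylation at Y905.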

[21] = target: EphA4-WT (Homo sapiens, UniProt P54764); test: EphA4 auto-phosphorylation in transfected HEK-293T cells; assay type: cell-based
[22] = target: T1, Pkd1-WT; details: cited from earlier work
[23] = target: Kif5b-Ret-WT (Homo sapiens, UniProt P07949+P33176); details: cited from earlier work
[24] = N12-butylamine derivative of the C7-iso-butyl staralog

T1 sequence (Q15139 whole entry): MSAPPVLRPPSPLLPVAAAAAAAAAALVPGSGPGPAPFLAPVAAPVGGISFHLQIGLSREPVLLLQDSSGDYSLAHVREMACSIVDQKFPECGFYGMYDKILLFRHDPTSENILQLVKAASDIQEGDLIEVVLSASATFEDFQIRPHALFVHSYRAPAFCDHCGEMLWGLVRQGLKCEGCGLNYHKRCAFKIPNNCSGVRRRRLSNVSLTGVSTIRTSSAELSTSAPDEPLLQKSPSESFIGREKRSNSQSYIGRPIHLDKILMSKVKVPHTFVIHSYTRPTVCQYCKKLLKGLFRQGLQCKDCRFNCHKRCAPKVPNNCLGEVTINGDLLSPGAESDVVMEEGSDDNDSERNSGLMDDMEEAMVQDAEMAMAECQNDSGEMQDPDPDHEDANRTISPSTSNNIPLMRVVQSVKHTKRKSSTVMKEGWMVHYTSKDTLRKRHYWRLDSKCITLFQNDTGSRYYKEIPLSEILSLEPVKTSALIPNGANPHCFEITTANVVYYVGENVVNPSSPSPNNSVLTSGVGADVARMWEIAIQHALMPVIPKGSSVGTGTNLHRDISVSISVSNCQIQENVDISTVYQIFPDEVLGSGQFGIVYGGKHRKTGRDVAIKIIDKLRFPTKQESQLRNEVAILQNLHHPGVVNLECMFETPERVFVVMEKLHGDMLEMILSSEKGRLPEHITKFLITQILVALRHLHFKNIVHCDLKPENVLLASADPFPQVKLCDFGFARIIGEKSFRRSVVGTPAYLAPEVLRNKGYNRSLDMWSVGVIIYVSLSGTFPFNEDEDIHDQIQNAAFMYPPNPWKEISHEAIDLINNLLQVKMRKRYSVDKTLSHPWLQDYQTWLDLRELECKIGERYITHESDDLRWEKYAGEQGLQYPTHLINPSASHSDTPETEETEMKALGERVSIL
Ptk6, sequence (Q13882 whole entry): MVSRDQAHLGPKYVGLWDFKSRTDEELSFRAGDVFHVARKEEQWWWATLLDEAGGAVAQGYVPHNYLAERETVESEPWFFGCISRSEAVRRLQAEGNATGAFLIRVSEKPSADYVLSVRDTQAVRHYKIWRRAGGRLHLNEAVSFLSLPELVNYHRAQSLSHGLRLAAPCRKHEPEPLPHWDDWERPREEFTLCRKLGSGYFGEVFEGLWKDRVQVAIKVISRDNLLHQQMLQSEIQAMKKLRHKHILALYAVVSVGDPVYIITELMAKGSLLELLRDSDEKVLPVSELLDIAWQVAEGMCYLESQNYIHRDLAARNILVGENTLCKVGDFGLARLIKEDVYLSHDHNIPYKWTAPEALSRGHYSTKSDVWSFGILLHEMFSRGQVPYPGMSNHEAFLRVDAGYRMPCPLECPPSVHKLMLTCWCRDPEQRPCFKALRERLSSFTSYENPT
Kif5b-Ret-WT, sequence (P07949 713-1063 limits assumed, one chain of several): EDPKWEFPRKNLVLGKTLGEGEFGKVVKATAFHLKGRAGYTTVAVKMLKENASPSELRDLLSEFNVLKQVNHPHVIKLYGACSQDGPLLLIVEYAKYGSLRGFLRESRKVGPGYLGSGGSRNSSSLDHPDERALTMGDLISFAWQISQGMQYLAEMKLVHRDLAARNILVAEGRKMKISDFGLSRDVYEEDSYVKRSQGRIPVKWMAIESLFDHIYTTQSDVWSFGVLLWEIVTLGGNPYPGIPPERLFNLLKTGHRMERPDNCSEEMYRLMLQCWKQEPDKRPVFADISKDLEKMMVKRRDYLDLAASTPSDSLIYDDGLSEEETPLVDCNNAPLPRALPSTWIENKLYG
CKδ, sequence (P48730 whole entry): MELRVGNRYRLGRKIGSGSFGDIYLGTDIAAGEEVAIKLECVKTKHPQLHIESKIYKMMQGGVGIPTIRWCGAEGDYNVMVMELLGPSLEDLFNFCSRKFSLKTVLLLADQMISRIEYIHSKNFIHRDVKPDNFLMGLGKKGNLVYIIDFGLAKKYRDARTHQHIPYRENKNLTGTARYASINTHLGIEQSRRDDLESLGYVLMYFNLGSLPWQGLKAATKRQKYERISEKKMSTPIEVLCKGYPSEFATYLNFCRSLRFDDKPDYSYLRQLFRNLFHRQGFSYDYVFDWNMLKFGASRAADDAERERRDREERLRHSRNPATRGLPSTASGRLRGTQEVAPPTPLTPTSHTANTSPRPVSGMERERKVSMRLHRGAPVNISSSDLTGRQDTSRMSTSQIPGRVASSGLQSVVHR
Pkd2, sequence (Q9BZL6 whole entry): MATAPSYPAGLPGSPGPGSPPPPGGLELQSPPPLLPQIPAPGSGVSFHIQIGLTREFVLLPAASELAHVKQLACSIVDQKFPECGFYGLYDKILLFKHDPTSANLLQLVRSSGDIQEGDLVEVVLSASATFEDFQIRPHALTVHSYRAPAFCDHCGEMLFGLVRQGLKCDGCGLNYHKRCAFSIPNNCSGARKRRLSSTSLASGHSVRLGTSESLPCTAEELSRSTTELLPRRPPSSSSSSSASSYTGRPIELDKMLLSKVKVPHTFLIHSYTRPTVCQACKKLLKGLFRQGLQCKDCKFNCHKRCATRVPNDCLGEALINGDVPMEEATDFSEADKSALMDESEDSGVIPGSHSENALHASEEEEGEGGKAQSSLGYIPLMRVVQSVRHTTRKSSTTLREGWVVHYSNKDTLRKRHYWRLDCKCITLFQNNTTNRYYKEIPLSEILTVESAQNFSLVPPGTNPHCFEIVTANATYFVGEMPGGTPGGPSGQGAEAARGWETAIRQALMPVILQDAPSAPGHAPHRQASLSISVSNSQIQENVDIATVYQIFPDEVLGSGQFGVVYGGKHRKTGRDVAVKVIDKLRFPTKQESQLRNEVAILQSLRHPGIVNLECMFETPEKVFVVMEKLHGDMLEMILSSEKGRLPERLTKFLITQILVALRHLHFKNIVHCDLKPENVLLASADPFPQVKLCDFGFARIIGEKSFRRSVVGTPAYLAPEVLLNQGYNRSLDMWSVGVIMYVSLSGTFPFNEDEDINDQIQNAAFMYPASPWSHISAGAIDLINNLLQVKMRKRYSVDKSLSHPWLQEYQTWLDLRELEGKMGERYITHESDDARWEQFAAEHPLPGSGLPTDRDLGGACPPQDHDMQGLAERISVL
CK1ε, sequence (P49674 whole entry): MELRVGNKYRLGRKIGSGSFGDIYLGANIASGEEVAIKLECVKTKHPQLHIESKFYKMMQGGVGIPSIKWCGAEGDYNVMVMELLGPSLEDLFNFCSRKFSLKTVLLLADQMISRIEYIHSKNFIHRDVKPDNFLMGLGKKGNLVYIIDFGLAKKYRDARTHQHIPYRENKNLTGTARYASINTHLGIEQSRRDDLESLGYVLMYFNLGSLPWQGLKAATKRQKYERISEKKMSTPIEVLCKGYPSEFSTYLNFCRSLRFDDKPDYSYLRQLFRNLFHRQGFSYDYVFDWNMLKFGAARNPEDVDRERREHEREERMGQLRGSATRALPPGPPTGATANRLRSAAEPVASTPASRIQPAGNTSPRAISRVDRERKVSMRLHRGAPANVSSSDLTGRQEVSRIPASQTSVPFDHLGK
Ret, sequence (P07949 29-1114): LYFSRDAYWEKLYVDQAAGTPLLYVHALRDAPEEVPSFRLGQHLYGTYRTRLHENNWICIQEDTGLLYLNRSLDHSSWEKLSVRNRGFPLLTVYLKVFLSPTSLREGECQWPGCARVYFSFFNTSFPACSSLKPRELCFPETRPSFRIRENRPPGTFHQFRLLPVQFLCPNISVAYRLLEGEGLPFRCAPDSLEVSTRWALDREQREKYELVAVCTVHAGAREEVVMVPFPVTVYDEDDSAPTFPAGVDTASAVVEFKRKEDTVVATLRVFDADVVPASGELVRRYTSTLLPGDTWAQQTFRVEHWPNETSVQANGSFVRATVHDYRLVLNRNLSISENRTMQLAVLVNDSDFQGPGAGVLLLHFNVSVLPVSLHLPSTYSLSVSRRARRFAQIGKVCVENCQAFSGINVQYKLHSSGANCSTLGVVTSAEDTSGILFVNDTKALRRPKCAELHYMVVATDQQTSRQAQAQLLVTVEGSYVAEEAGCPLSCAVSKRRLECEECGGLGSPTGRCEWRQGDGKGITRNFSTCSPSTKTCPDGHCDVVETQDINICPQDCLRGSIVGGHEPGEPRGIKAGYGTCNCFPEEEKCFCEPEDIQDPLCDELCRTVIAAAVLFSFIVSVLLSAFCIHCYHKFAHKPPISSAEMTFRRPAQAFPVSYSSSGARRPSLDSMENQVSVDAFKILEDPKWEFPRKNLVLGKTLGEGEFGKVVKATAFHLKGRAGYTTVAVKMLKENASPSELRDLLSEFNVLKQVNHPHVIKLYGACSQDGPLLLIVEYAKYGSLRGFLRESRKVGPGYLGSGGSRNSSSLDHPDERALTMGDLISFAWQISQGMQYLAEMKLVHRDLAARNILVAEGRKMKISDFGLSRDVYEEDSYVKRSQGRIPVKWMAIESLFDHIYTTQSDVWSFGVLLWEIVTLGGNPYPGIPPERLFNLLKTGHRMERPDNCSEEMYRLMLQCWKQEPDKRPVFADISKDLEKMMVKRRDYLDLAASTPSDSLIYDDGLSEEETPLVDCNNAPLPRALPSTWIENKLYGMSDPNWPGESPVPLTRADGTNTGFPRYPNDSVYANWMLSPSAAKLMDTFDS
Kif5b-Ret-AS2, sequence (P07949 713-1063 V804A limits assumed, one chain of several): as the sequence (P07949 713-1063 limits assumed, one chain of several) above, with V92A counted along it
Pkd1, sequence (Q15139 whole entry): as the sequence (Q15139 whole entry) above

## O=C1NCc2c1c1c3ccccc3[nH]c1c1[nH]c3ccccc3c21 [Star K252c, K252c, reference compound]
[1]
  activity towards Src-WT (in words): complete loss of activity
[2]
  activity/potency towards Src-AS1 (in words): complete loss of activity
[3]
  activity towards Src-AS2 (in words): complete loss of activity

## CC(C)C[C@@H]1NC(=O)c2c1c1c3ccccc3[nH]c1c1[nH]c3ccccc3c21 [Star 1]
[2]
  activity/potency towards Src-AS1 (in words): most potent
[4]
  concentration giving robust inhibition of v-Src-AS1 mediated phosphorylation: below 1 µM
  relative potency against v-Src-AS1 in cells (in words): weakest

## Cc1cccc(Cc2nn(C(C)(C)C)c3ncnc(N)c23)c1 [Star 3MB-PP1, 3MB-PP1]
[5]
  share of kinases inhibited by more than 80%: 1.2%

## CN[C@@H]1C[C@H]2O[C@@](C)([C@@H]1OC)n1c3ccccc3c3c4c(c5c6ccccc6n2c5c31)C(=O)NC4 [staurosporine]
[5]
  share of all protein kinases targeted (same metric, more than 80% inhibition): 72%
  share of protein kinases potently targeted: ~ 80%

## COC(=O)[C@@]1(O)C[C@H]2O[C@]1(C)n1c3ccccc3c3c4c(c5c6ccccc6n2c5c31)C(=O)NC4 [Star K252a, K252a]
[5]
  share of all protein kinases targeted (same metric, more than 80% inhibition): 49%

## CC(C)C[C@@H]1NC(=O)c2c1c1c3ccccc3n(CCCCN)c1c1[nH]c3ccccc3c21 [Star 12]
[1]; read-out: IC50 toward Src-WT
  IC50: > 5 µM
[2]; [24]
  improvement in potency toward Src-AS1: ~ ten-fold
[3]; [24]
  improvement in potency toward Src-AS2: ~ ten-fold
[6]
  IC50: > 5 µM
[7]
  IC50: > 5 µM
[8]
  IC50: 3.3 µM
[9]
  IC50: > 5 µM
[10]
  IC50: 1.3 µM
[11]
  IC50: > 5 µM
[12]
  IC50: > 5 µM
[13]
  IC50: > 5 µM
[14]
  highest inhibition of any single kinase in the panel: ≤ 80%
[4]
  concentration giving robust inhibition of v-Src-AS1 mediated phosphorylation: below 1 µM
  relative potency against v-Src-AS1 in cells (in words): most potent inhibitor
[15]
  effect on v-Src-WT-mediated phosphorylation (in words): little effect
[16]
  activity towards EphA4-AS1 (in words): exhibited activity
[17]
  activity towards Pkd1-AS1 (in words): potent Pkd-AS1 inhibitors
[18]
  effect on Pkd1-WT activity (in words): do not affect Pkd1-WT activity
[19]
  activity towards Pkd1-AS2 (in words): did not show activity
[20]
  inhibition of Ret-AS2 autophosphorylation (in words): capable of inhibiting

## CC(C)(C)n1nc(Cc2cccc3ccccc23)c2c(N)ncnc21 [Star 1NM-PP1, 1NM-PP1]
[5]
  share of kinases inhibited by more than 80%: 1.2%

## CC(C)(C)n1nc(-c2cccc3ccccc23)c2c(N)ncnc21 [Star 1NA-PP1, 1NA-PP1]
[16]; at ≥2.5µM
  inhibition of EphA4-AS1 allele: greater than 90%
[21]
  concentrations at which EphA4-WT activity is inhibited: ≥ 2.5 µM
[5]
  share of kinases inhibited by more than 80%: 4.5%
[22]
  inhibition of Pkd1 WT kinase (in words): weakly inhibited at higher drug concentrations
[23]
  inhibition of Ret WT kinase (in words): weakly inhibited at higher drug concentrations
